Screens from PubChem.
Most compounds without a hit are left out; they make up all but 4.6% or so of the library.
OX1R antag-1 = antagonists of human orexin 1 receptor. O43613. CHO/OX1R cells, Fluo-8 calcium fluorescence, orexin A. inhibition, % at 5 µM. 0.43% of 330,000 active. AID 434989;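 active = inhibition above its plate's threshold, mean inhibition of all tested compounds on the plate plus 3 SD, cut at about 37% in these data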
Target sequence (O43613 whole entry, looked up): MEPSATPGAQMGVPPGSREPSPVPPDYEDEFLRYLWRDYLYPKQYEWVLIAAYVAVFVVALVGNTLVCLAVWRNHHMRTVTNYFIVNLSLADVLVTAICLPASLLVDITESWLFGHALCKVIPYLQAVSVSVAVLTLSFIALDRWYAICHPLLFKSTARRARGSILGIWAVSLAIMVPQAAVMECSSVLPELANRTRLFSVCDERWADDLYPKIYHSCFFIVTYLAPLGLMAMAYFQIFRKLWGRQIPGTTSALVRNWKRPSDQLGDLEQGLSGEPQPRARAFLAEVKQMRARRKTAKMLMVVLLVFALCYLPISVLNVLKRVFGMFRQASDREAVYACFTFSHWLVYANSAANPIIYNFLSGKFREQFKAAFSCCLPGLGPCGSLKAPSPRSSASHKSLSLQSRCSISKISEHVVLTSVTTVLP
GPR7 antag = blocks human GPR7 receptor signaling; P48145; GPR7-expressing cells, fluorescence antagonist assay; inhibition, % at 4.4 µM; 1.1% of 290,000 active; AID 1861; in the data active = inhibition above about 16%, passing the limit was not always enough;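 also: cells stimulated with the agonist NPW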
CHO parental Ca = signal in parental CHO cells, OX1R antagonist counter-screen; parental CHO-K1, ATP-induced calcium, Fluo-8 fluorescence; inhibition, % at 5.6 µM; 0.63% of 330,000 active;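 active = inhibition above that plate's mean sample inhibition plus 3 SD, cut at about 26% in these data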
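Assay system: untransfected parental CHO cell line. Also added: ATP agonist challenge. Dosing: one dose, 5.6 µM nominal. Measured by: Fluo-8 fluorescence. Read-out: % inhibition. Benchmarks: ATP wells versus no-ATP DMSO wells. Repeats: no replicates.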
TAAR1 agonist = human TAAR1 agonism | Q96RJ0 | CHO RD-HGA16 TAAR1, Fluo-8 calcium fluorescence; vehicle wells 0%, saturating PEA agonist 100% | activation, % at 3 µM | 0.99% of 360,000 active;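 active = activation above the mean activation of all test compounds in the run plus 3 SD, cut at about 38% in these data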
Target sequence (Q96RJ0 whole entry, looked up): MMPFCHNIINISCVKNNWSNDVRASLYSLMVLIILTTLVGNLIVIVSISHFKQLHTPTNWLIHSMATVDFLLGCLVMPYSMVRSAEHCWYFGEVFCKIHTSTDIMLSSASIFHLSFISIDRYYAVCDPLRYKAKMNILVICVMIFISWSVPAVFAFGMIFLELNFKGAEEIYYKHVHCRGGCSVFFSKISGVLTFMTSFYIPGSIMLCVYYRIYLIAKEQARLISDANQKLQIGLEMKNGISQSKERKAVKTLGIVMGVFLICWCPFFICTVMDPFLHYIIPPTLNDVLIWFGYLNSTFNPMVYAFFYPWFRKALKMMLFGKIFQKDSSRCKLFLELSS
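Test system: RD-HGA16 (CHO) cells co-expressing Gα16 and hTAAR1; dosing: one-point dosing at 3 µM (nominal); timing: 17-24 h seeding, 75 min 37 °C dye, 30 min RT; signal: kinetic Fluo-8 calcium fluorescence; read-out basis: % activation relative to PEA EC100 response; controls: DMSO and PEA EC100; replicates: n 1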
OX1R antag-2 = antagonists of human orexin 1 receptor (OX1R). OX1R-expressing cells, FRET antagonist read-out. O43613. 1.8% of 330,000 active. inhibition, % at 6.6 µM. AID 485270; in the data active = inhibition mostly above about 38%, no sharp cut-off; inactive = mostly below about 40%
TAAR1 antag = antagonists of human TAAR1 | Q96RJ0 | CHO RD-HGA16 TAAR1, Fluo-8 calcium fluorescence, antagonist | inhibition, % at 3 µM | 1.5% of 360,000 active | AID 624466;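 active = inhibition above a per-plate cutoff, the mean inhibition of test compounds on that plate plus 3 SD, cut at about 49% in these data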
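Test system: CHO RD-HGA16 cells bearing hTAAR1 | Reagent: β-PEA, EC80 | Compound dosing: 3 µM, single point | Schedule: Dye loading 75 min at 37 °C, then 30 min room temperature | Signal: Calcium fluorescence with Fluo-8 | Evaluation: Percent inhibition of PEA-evoked calcium signal, max/basal emission ratio | Control set: DMSO-only wells and EC80 β-PEA-stimulated wells | Repeats: Singlicate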
OX1R HTRF confirm = confirmation of human orexin 1 receptor antagonists, HTRF format; shares compounds with OX1R antag-2; OX1R-expressing cells, HTRF antagonist assay; inhibition, % at 6.6 µM; 49% of 1,800 active; AID 492964; in the data active = inhibition above about 55%;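 also: CHO cells expressing OX1R stimulated with orexin A at about EC80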
CHO-K1 HTRF = signal in parental CHO-K1 cells, OX1R antagonist counter-screen; 48% of 1,800 active; shares compounds with OX1R antag-2; inhibition, % at 6.6 µM; HTRF counterscreen; in the data active = inhibition above about 17%
Numbers stand for hits.

How did O=C(O)CCCCCNS(=O)(=O)c1cccc2c1C(=O)c1ccccc1C2=O do in these assays?
OX1R antag-1: inactive; GPR7 antag: inactive; CHO parental Ca: inactive; TAAR1 agonist: inactive; OX1R antag-2: 138; TAAR1 antag: inactive; OX1R HTRF confirm: 55; CHO-K1 HTRF: 86

How did Cn1c(=O)[nH]c(=O)c2c1nc(SCCCO)n2CCCc1ccccc1 do in these assays?
OX1R antag-1: inactive; GPR7 antag: inactive; CHO parental Ca: inactive; TAAR1 agonist: inactive; OX1R antag-2: inactive; TAAR1 antag: inactive

How did O=C(Nc1cccc2cccnc12)c1cccc2ccccc12 do in these assays?
OX1R antag-1: inactive; GPR7 antag: inactive; CHO parental Ca: inactive; TAAR1 agonist: inactive; OX1R antag-2: inactive; TAAR1 antag: inactive

What do the screens show for `COC(=O)C1(S(=O)(=O)c2cccc3nsnc23)CC1`?
OX1R antag-1: inactive; GPR7 antag: inactive; CHO parental Ca: inactive; TAAR1 agonist: inactive; OX1R antag-2: 106; TAAR1 antag: inactive; OX1R HTRF confirm: inactive; CHO-K1 HTRF: 36

How did Cn1c(CNC(=O)c2ccc3c(c2)OCO3)nnc1SCC(=O)Nc1ccccc1F do in these assays?
OX1R antag-1: inactive; GPR7 antag: inactive; CHO parental Ca: inactive; TAAR1 agonist: inactive; OX1R antag-2: inactive; TAAR1 antag: inactive

What do the screens show for `CCN1CCN(C(=O)/C=C/c2ccc([N+](=O)[O-])cc2)CC1`?
OX1R antag-1: inactive; GPR7 antag: inactive; CHO parental Ca: inactive; TAAR1 agonist: inactive; OX1R antag-2: 97; TAAR1 antag: inactive; OX1R HTRF confirm: inactive; CHO-K1 HTRF: 59

What do the screens show for `O=C(Nc1cccc(Cl)c1)c1ccc2sc([C@H]3C[C@H](O)[C@@H](CO)O3)nc2c1`?
TAAR1 agonist: inactive; TAAR1 antag: inactive

What do the screens show for `CC(=O)c1ccc(OCC(=O)Nc2c(C)nn(-c3ccccc3)c2C)cc1`?
OX1R antag-1: inactive; CHO parental Ca: inactive; TAAR1 agonist: inactive; OX1R antag-2: 91.3; TAAR1 antag: inactive; OX1R HTRF confirm: inactive; CHO-K1 HTRF: inactive

What do the screens show for `CCC(=O)N=c1ccn(C2=Nc3ccccc3NC2=C(C#N)C#N)cc1`?
OX1R antag-1: inactive; GPR7 antag: inactive; CHO parental Ca: inactive; TAAR1 agonist: inactive; OX1R antag-2: 101.5; TAAR1 antag: inactive; OX1R HTRF confirm: inactive; CHO-K1 HTRF: 36.3

Results for NS(=O)(=O)c1ccc(N/N=C/c2ccccc2C(=O)O)c([N+](=O)[O-])c1 ?
OX1R antag-1: inactive; GPR7 antag: inactive; CHO parental Ca: inactive; TAAR1 agonist: inactive; OX1R antag-2: 161; TAAR1 antag: inactive; OX1R HTRF confirm: inactive; CHO-K1 HTRF: 74

What do the screens show for `Cc1cc(NCc2ccc(F)cc2)nc2cc(Cl)ccc12`?
OX1R antag-1: inactive; GPR7 antag: inactive; CHO parental Ca: inactive; TAAR1 agonist: inactive; OX1R antag-2: inactive; TAAR1 antag: inactive

How did CNc1c(-n2cc(C(=O)OC)c(C(=O)OC)c2C(=O)OC)c(=O)n(C)c(=O)n1C do in these assays?
OX1R antag-1: inactive; GPR7 antag: inactive; CHO parental Ca: inactive; TAAR1 agonist: inactive; OX1R antag-2: inactive; TAAR1 antag: inactive

What do the screens show for `Cc1nc2c(ccc3nc(NC(=O)Cc4ccccc4)sc32)s1`?
OX1R antag-1: inactive; GPR7 antag: inactive; CHO parental Ca: inactive; TAAR1 agonist: inactive; OX1R antag-2: 77; TAAR1 antag: inactive; OX1R HTRF confirm: 89; CHO-K1 HTRF: inactive

How did CCn1c(=O)c(CCC(=O)N2CCN(c3ccccn3)CC2)c(C)c2c(C)nn(-c3ccccc3)c21 do in these assays?
OX1R antag-1: inactive; GPR7 antag: inactive; CHO parental Ca: inactive; TAAR1 agonist: inactive; OX1R antag-2: inactive; TAAR1 antag: inactive

What do the screens show for `COc1ccc(Br)c(C(=O)N2CCN(S(=O)(=O)c3cccs3)CC2)c1`?
OX1R antag-1: inactive; GPR7 antag: inactive; CHO parental Ca: inactive; TAAR1 agonist: inactive; OX1R antag-2: 136; TAAR1 antag: inactive; OX1R HTRF confirm: inactive; CHO-K1 HTRF: inactive

How did O=C1C(=O)c2ccccc2C([O-])=C1[n+]1ccccc1 do in these assays?
OX1R antag-1: inactive; GPR7 antag: inactive; CHO parental Ca: inactive; TAAR1 agonist: inactive; OX1R antag-2: 171; TAAR1 antag: inactive; OX1R HTRF confirm: 60; CHO-K1 HTRF: 108

How did O=C(NCCN1CCOCC1)c1cc(Sc2ccccc2Cl)nc2ccccc12 do in these assays?
OX1R antag-1: inactive; GPR7 antag: inactive; CHO parental Ca: inactive; TAAR1 agonist: inactive; OX1R antag-2: 91; TAAR1 antag: inactive; OX1R HTRF confirm: 90; CHO-K1 HTRF: inactive

How did O=C1CCC(C(=O)NCCN2C(=O)S/C(=C\c3cccnc3)C2=O)=NN1 do in these assays?
OX1R antag-1: inactive; GPR7 antag: inactive; CHO parental Ca: inactive; TAAR1 agonist: inactive; OX1R antag-2: 106; TAAR1 antag: inactive; OX1R HTRF confirm: inactive; CHO-K1 HTRF: 59

Results for CCCS(=O)(=O)N1CCCC(C(=O)NCCCN(Cc2ccccc2)C(C)C)C1 (centres undefined) ?
OX1R antag-1: inactive; GPR7 antag: inactive; CHO parental Ca: inactive; TAAR1 agonist: inactive; OX1R antag-2: 107; TAAR1 antag: inactive; OX1R HTRF confirm: inactive; CHO-K1 HTRF: inactive

What do the screens show for `COc1ccc(C(=O)N2CCN(c3nc4cc(C)ccc4cc3C#N)CC2)c(OC)c1`?
OX1R antag-1: inactive; GPR7 antag: inactive; CHO parental Ca: inactive; TAAR1 agonist: inactive; OX1R antag-2: inactive; TAAR1 antag: inactive

Results for O=C(NCc1cccnc1)C1CCCN(S(=O)(=O)c2cccc3nsnc23)C1 (centres undefined) ?
OX1R antag-1: inactive; GPR7 antag: inactive; CHO parental Ca: inactive; TAAR1 agonist: inactive; OX1R antag-2: 89; TAAR1 antag: inactive; OX1R HTRF confirm: inactive; CHO-K1 HTRF: 32

Results for Cc1ccc(C2=NN(CC(=O)NCCC(C)C)C(=O)CC2)cc1 ?
OX1R antag-1: inactive; GPR7 antag: inactive; CHO parental Ca: inactive; TAAR1 agonist: inactive; OX1R antag-2: inactive; TAAR1 antag: inactive

Results for COCCCNC(=O)CN(c1cc(Cl)ccc1OC)S(=O)(=O)c1ccc(C)c([N+](=O)[O-])c1 ?
OX1R antag-1: inactive; GPR7 antag: inactive; CHO parental Ca: inactive; TAAR1 agonist: inactive; OX1R antag-2: 79; TAAR1 antag: inactive; OX1R HTRF confirm: 59; CHO-K1 HTRF: inactive

What do the screens show for `O=C1NC(C(=O)O)=CC(c2ccc([N+](=O)[O-])cc2)N1` (centres undefined)?
OX1R antag-1: inactive; GPR7 antag: inactive; CHO parental Ca: inactive; TAAR1 agonist: inactive; OX1R antag-2: 104; TAAR1 antag: inactive; OX1R HTRF confirm: inactive; CHO-K1 HTRF: 78

What do the screens show for `CC(C)(C)OC(=O)CC[C@@H](C(=O)NCCCCCCCCCCC(=O)N1CCN(C(=O)OC(C)(C)C)CC1)n1cc(CCCCCNC(=O)OC(C)(C)C)nn1`?
OX1R antag-1: inactive; CHO parental Ca: inactive; TAAR1 agonist: inactive; OX1R antag-2: inactive; TAAR1 antag: inactive
